EC50 and Ratio data for 31 compounds are collected here from ChEMBL document CHEMBL1157161, “N-1H-benzimidazol-5-ylbenzenesulfonamide derivatives as potent hPXR agonists” (Bioorg Med Chem, 2008).

A value given as a limit tells only on which side of the number the result lay.

In assay [1] the target is T1, Nuclear receptor subfamily 1 group I member 2 (Homo sapiens, UniProt O75469).
T1 sequence (O75469 whole entry): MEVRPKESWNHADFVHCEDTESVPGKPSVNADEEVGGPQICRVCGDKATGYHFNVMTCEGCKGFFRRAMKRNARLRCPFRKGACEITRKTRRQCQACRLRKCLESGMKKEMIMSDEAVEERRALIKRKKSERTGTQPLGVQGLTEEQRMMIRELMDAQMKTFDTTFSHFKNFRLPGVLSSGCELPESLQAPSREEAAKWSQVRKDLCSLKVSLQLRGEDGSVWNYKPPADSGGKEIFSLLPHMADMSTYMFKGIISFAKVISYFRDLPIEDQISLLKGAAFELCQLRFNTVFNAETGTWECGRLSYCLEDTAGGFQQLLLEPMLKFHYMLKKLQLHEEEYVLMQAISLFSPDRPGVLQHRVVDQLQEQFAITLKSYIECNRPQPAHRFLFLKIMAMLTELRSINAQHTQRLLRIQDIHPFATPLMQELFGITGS
The assay is described as follows: Agonist activity at human pregnane X receptor expressed in HGPXR reporter cells. In kind it is functional, cell-based.

In assay [2] the target is T1, Nuclear receptor subfamily 1 group I member 2. Kind of assay: Protection of human pregnane X receptor against proteolytic digestion in presence of trypsin.
The test system of assay [3] is Hepatocyte. The assay is described as follows: Induction of […] mRNA expression in human hepatocyte FT268 at 1 uM after 24 hrs by RT-PCR relative to control. In kind it is functional. A digest of the protocol:
(§1)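 Primary adult human hepatocytes from lobectomy segments, plated on collagen in Williams' E/Ham's F-12 (1:1) defined medium; 24 h exposure begun 48 h after plating, vehicle DMSO 0.1%. Total RNA extracted with TRIzol, cDNA from 1 µg using random hexamers (42 °C, 60 min). Target mRNA quantified by real-time PCR in duplicates, comparative Ct method. Result given as fold induction over DMSO-treated cells ± standard error.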

Assay [4] deals with Hepatocyte. Kind of assay: Induction of CYP3A4 mRNA expression in human hepatocyte FT271 at 1 uM after 24 hrs by RT-PCR relative to control. Type of assay: functional. The essentials: as §1
Assay [5] relates to Hepatocyte. The assay is described as follows: Induction of CYP3A4 mRNA expression in human hepatocyte FT269 at 1 uM after 24 hrs by RT-PCR relative to control. Type of assay: functional. The essentials:
as §1

Assay [6] concerns Hepatocyte. The assay is described as follows: Induction of […] mRNA expression in human hepatocyte FT271 at 1 uM after 24 hrs by RT-PCR relative to control. Type of assay: functional. A digest of the protocol:
as §1

Assay [7] relates to Hepatocyte. Kind of assay: Induction of […] mRNA expression in human hepatocyte FT272 at 1 uM after 24 hrs by RT-PCR relative to control. In kind it is functional. The essentials:
as §1

The test system of assay [8] is Hepatocyte. The assay is described as follows: Induction of […] mRNA expression in human hepatocyte FT269 at 1 uM after 24 hrs by RT-PCR relative to control. Type of assay: functional. The essentials:
as §1

Assay [9] deals with Hepatocyte. Kind of assay: Induction of CYP3A4 mRNA expression in human hepatocyte FT268 at 1 uM after 24 hrs by RT-PCR relative to control. In kind it is functional. The essentials: as §1
The subject of assay [10] is Hepatocyte. The assay is described as follows: Induction of CYP3A4 mRNA expression in human hepatocyte FT272 at 1 uM after 24 hrs by RT-PCR relative to control. In kind it is functional. The essentials: as §1

In assay [1], `O=C(Nc1ccc2c(c1)ncn2Cc1ccccc1)Nc1ccccc1Cl` registered an EC50 of 1.48 µM.

In assay [1], `O=[N+]([O-])c1ccc(S(=O)(=O)Nc2ccc3c(c2)ncn3Cc2ccccc2)cc1` registered an EC50 of 0.336 µM.

Regarding `CC(c1ccccc1)n1cnc2cc(NS(=O)(=O)Cc3ccccc3Cl)ccc21` (racemic), the EC50 in assay [1] was 0.049 µM; in assay [2], 0.809 µM.

Take `O=C(Cc1ccccc1Cl)Nc1ccc2c(c1)ncn2Cc1ccccc1`: the EC50 in assay [1] was found to be 0.515 µM.

Consider `CCCc1ccc(S(=O)(=O)Nc2ccc3c(c2)ncn3Cc2ccccc2)cc1`, for which the EC50 in [1] was 0.052 µM.

Compound `CCCCCCn1cnc2cc(NS(=O)(=O)c3c(C)c(C)c(C)c(C)c3C)ccc21` displayed an EC50 in [1] of 0.013 µM.

In [1], `O=C(Nc1ccc2c(c1)ncn2Cc1ccccc1)Nc1cccc2ccccc12` showed an EC50 above 5 µM.

On to `O=S(=O)(Cc1ccccc1Cl)Nc1ccc2c(c1)ncn2Cc1ccccc1`, for which the EC50 in assay [1] worked out at 0.176 µM.

In turn, `O=S(=O)(Nc1ccc2c(c1)ncn2Cc1ccccc1)c1cccc2ccccc12` returned an EC50 in assay [1] of 0.02 µM.

In the case of `CCCCCCn1cnc2cc(NS(=O)(=O)c3ccccc3Cl)ccc21`, the EC50 in assay [1] is 0.055 µM.

Turning to `O=S(=O)(Nc1ccc2c(c1)ncn2Cc1ccccc1)c1ccccc1F`, the EC50 in assay [1] came out at 0.101 µM.

In assay [1], `O=C(Cc1ccc2ccccc2c1)Nc1ccc2c(c1)ncn2Cc1ccccc1` showed an EC50 above 5 µM.

`O=S(=O)(Cc1ccccc1Cl)Nc1ccc2ncn(Cc3ccccc3)c2c1`: the EC50 in assay [1] came to 0.376 µM.

Compound `O=C(Cc1cccc2ccccc12)Nc1ccc2c(c1)ncn2Cc1ccccc1` gave an EC50 in assay [1] of 0.217 µM.

In assay [1], `O=S(=O)(Nc1ccc2ncn(Cc3ccccc3)c2c1)c1ccccc1Cl` gave an EC50 of 0.34 µM.

`O=C(Nc1ccc2c(c1)ncn2Cc1ccccc1)Nc1ccccc1[N+](=O)[O-]` showed an EC50 in assay [1] above 5 µM.

Regarding `CCOP(=O)(OCC)C(=Cc1cc(C(C)(C)C)c(O)c(C(C)(C)C)c1)P(=O)(OCC)OCC`, the Ratio was 3.26 in assay [3]; 11.84 in assay [4]; 10.9 in assay [5]; 2 in assay [6]; 3.91 in [7]; 3.74 in [8]. Further, the Ratio in assay [9] came to 4.02; in [10], 24.01.

For `O=S(=O)(Nc1ccc2c(c1)ncn2Cc1ccccc1)c1ccccc1Cl`, the Ratio is 3.02 in assay [3]; 9.97 in assay [4]; 17.04 in [5]; 3.05 in assay [6]; 11.83 in [7]; 10.46 in assay [8]. Also, the Ratio in assay [9] turned out to be 7.23; in [10], 36.06. The EC50 in assay [1] turned out to be 0.023 µM; in assay [2], 0.157 µM.

As for `O=S(=O)(Nc1ccc2c(c1)ncn2Cc1ccccc1)c1ccc(-c2ccccc2)cc1`, the EC50 in assay [1] came out at 0.388 µM.

For the compound `O=S(=O)(Nc1ccc2c(c1)ncn2-c1ccc2ccccc2c1)c1ccccc1Cl`, the EC50 in [1] is 0.385 µM.

`O=S(=O)(Nc1ccc2c(c1)ncn2Cc1ccccc1)c1ccc2ccccc2c1`: the EC50 in assay [1] was found to be 0.051 µM.

For the compound `O=S(=O)(Nc1ccc2c(c1)ncn2Cc1ccccc1)c1ccccc1Br`, in assay [1], the EC50 came out at 0.02 µM.

On to `Cc1cc(C)c(S(=O)(=O)Nc2ccc3c(c2)ncn3Cc2ccccc2)c(C)c1`, for which the Ratio in assay [4] is reported as 15.58; in assay [6], 1.89; in assay [7], 7.55; in assay [10], 31.68. In addition, the EC50 in assay [1] is 0.0015 µM; in assay [2], 0.00805 µM.

As to `O=[N+]([O-])c1ccccc1CS(=O)(=O)Nc1ccc2c(c1)ncn2Cc1ccccc1`, the EC50 in [1] was 0.428 µM.

Compound `Cc1ccccc1S(=O)(=O)Nc1ccc2c(c1)ncn2Cc1ccccc1` had an EC50 in assay [1] of 0.045 µM.

For the compound `Cc1cc(C)cc(S(=O)(=O)Nc2ccc3c(c2)ncn3Cc2ccccc2)c1`, in assay [1], the EC50 came out at 0.033 µM.

As to `O=S(=O)(Cc1ccccc1Cl)Nc1ccc2c(ccn2Cc2ccccc2)c1`, the EC50 in assay [1] turned out to be 0.197 µM.

Compound `O=[N+]([O-])c1ccccc1S(=O)(=O)Nc1ccc2c(c1)ncn2Cc1ccccc1` showed an EC50 in assay [1] of 0.271 µM.

`Cc1c(C)c(C)c(S(=O)(=O)Nc2ccc3c(c2)ncn3-c2ccc3ccccc3c2)c(C)c1C` returned an EC50 in assay [1] of 0.055 µM.

Turning to `Cc1c(C)c(C)c(S(=O)(=O)Nc2ccc3c(c2)ncn3Cc2ccccc2)c(C)c1C`, the Ratio is given as 14.91 in assay [4]; 29.02 in [5]; 4.86 in assay [6]; 11.41 in [7]; 14.89 in assay [8]; 32.59 in [10]. Also, the EC50 in [1] is 0.0007 µM; in assay [2] it was 0.00804 µM.

`CC(C)(C)c1ccc(S(=O)(=O)Nc2ccc3c(c2)ncn3Cc2ccccc2)cc1` showed an EC50 in [1] of 0.042 µM.
